# Experimental data from different studies.
# Lines come from different studies, so protocols differ.
SMILES,test,test system,conditions,endpoint,result
COc1cc(C(=O)c2nc(-c3cccc4[nH]ccc34)c[nH]2)cc(OC)c1OC,,PBS,pH 7.4,thermodynamic solubility,5.25 µM
CN(C)CCOc1ccc(C=Nc2ccccc2N=Cc2ccc(OCCN(C)C)cc2O)c(O)c1.[Ga+3],,water,,solubility,> 50000 µg/mL
Cc1ccc2c(c1)C(=O)C1(O)CCN(c3ccccc3)C1=N2 (centres unmarked),,PBS,pH 7.4,solubility,21 µM
CC1(CC(F)(F)F)NC(=O)N(c2ccc(F)c(C(F)(F)F)c2)C1=O (centres unmarked),nephelometry,aqueous buffer,,kinetic solubility,≤ 50 µg/mL
CC(C)C[C@H]1C(=O)N[C@H]([C@H](C)O)C(=O)N[C@@H](C)C(=O)N[C@@H](Cc2ccccc2)C(=O)N[C@H](C(=O)O)CSSC[C@H](N)C(=O)N2CCC[C@@H]2C(=O)N[C@@H](CCC(=O)O)C(=O)N[C@@H](C(C)C)C(=O)N2CCC[C@H]2C(=O)N1C,,aqueous buffer,"18 h, pH 7.4",solubility,692 µM
COc1cc(N2CC[C@@]3(O)C(=O)c4cc(C)c(C)cc4N=C23)ccn1,,PBS,pH 7.4,solubility,42 µM
CCCSc1ccc2nc(NC(=O)OC)[nH]c2c1,,simulated gastric fluid,"24 h, pH 1.2, 37 °C, acidic",thermodynamic solubility,~300 µg/mL
CC(C)C[C@H]1C(=O)N2CCC[C@H]2C(=O)N[C@@H](CC(N)=O)C(=O)N[C@H](Cc2ccc(O)cc2)C(=O)N[C@H]([C@H](C)O)C(=O)N[C@@H](Cc2ccc(O)cc2)C(=O)N[C@H](C(=O)O)CSSC[C@H](N)C(=O)N[C@@H](Cc2ccccc2)C(=O)N[C@@H](C(C)C)C(=O)N1C,,aqueous buffer,"18 h, pH 7.4",thermodynamic solubility,760 µM
CCC(CNc1nc(-c2cn3ccnc3cc2C)nc2ccccc12)c1ccccc1 (centres unmarked),,water,,solubility,1.3 µM
CC(C)C[C@@H]1NC(=O)[C@H](CCC(=O)O)NC(=O)[C@H]2CCCN2C(=O)[C@@H](N)CSSC[C@@H](C(=O)O)NC(=O)[C@H]2CCCN2C(=O)[C@@H](Cc2ccccc2)NC(=O)[C@H](CC(C)C)NC(=O)[C@H]([C@@H](C)O)NC(=O)[C@H](C(C)C)NC1=O,,aqueous buffer,"18 h, pH 7.4",thermodynamic solubility,679 µM
Oc1ccccc1C=Nc1ccccc1N=Cc1ccccc1O.[Ga+3],,water,,solubility,< 100 µg/mL
O=C1NC2(CCC2)C(=O)N1c1ccc(F)c(C(F)(F)F)c1,nephelometry,aqueous buffer,,kinetic solubility,≤ 50 µg/mL
CC[C@H](C)[C@@H]1NC(=O)CNC(=O)[C@@H](CC(C)C)NC(=O)[C@@H](C(C)C)NC(=O)[C@H]2CCCN2C(=O)[C@@H](CC(C)C)NC(=O)[C@H](Cc2ccccc2)NC(=O)[C@@H]2CCCN2C(=O)[C@H](CC(C)C)NC(=O)[C@H](CO)NC(=O)CNC(=O)[C@H]([C@@H](C)O)NC1=O,,aqueous buffer,"18 h, pH 7.4",solubility,692 µM
c1cc(-c2ccc3ncnc(Nc4ncco4)c3c2)cc(N2C[C@H]3C[C@@H]2CO3)c1,,aqueous buffer,"pH 7.4, 25 °C",solubility,6 µM
